Screening results from PubChem.
NCF1 inh = p47phox (human) inhibition; AID 1274; inhibition, % at 24.7 µM; p47phox/p22phox peptide binding, fluorescence polarization, 2 h; hit rate 0.53% among 220,000; P14598
WT yeast gro inh = growth inhibition of WT yeast, mitochondrial fusion screen; mitochondrial fusion phenotypic screen, WT strain; inhibition, % at 10 µM; hit rate 2.1% among 190,000; AID 1362; in the data active means inhibition above about 58%; tested in S. cerevisiae
eIF4E 4G PPI = eIF4E/eIF4G interaction inhibition in translation initiation; P63073+Q04637; TR-FRET eIF4E-eIF4GI(517-606) binding, 2 h; inhibition, % at 21.7 µM; hit rate 0.37% among 220,000
14-3-3 Bad PPI = disrupts binding of bovine 14-3-3 zeta to phospho-Bad peptide. inhibition, % at 21.7 µM. TR-FRET 14-3-3zeta/Dy647-pBad peptide displacement, 1 h. hit rate 0.71% among 220,000;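 active means inhibition above about 70%, limit read from the data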
EBV gp42 block = EBV gp42 inhibition | AID 1085 | Fluorescence polarization binding assay, mP read-out | Q1HVG2 | inhibition, % (tested at 21.74 µM) | hit rate 0.42% among 220,000; in the data active means inhibition above about 50%
Target sequence (Q1HVG2 whole entry, looked up): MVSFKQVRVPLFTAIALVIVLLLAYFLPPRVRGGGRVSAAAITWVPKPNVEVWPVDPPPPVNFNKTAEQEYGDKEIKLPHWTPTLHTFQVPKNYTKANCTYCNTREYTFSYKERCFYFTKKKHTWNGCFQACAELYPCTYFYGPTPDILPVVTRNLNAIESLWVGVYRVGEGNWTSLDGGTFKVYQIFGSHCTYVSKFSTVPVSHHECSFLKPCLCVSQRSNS
RBBP9 inhibitor = blocks human serine hydrolase RBBP9 | O75884 | recombinant RBBP9, FP-Rh probe fluorescence polarization | inhibition, % at 7.94 µM | hit rate 0.2% among 220,000 | AID 1515;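 active means inhibition above the campaign mean of all tested compounds plus 3 SD, cut at about 14% in these data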
Target sequence (O75884 whole entry, looked up): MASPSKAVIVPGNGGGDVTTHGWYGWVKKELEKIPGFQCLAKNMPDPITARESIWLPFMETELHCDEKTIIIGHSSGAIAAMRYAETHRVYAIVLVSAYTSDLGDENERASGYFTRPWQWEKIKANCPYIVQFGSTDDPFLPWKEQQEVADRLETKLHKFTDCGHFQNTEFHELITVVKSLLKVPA
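Test system: recombinant human RBBP9; Timing: 30 min then 45 min, 25 °C; Detection: fluorescence polarization; Control set: RBBP9 with DMSO as uninhibited control, no-protein wells as full inhibition; Compound dosing: one concentration, 7.94 µM nominal, 0.794% DMSO; Probe or stimulus: FP-Rh activity-based probe, 375 nM before mixing.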
Numbers stand for hits; - = inactive; . = not tested or not shown; [ ] = dose if it differs, or a comment. Hits are enriched below; roughly 3.7% of the tested compounds scored in any of these assays.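 How the source made its calls, unless noted: active means inhibition above about 30% (limit read from the data); inactive means the rest.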

SMILES	NCF1 inh	WT yeast gro inh	eIF4E 4G PPI	14-3-3 Bad PPI	EBV gp42 block	RBBP9 inhibitor
Cc1ccc(C(=O)Nn2cnnc2)cc1S(=O)(=O)N1CCOCC1	-	.	-	-	-	-
Cc1cccc(N2C(=O)C(O)=C(C(=O)c3cccs3)C2c2ccc(C(C)C)cc2)n1 (configuration not stated)	-	.	-	-	-	-
Oc1ccc(/C=N/n2c(-c3ccco3)csc2=Nc2cccnc2)c(O)c1	-	-	-	-	-	-
Cc1ccc(NCc2nnc(SCC(=O)O)n2Cc2ccccc2)cc1Cl	-	-	-	-	-	-
COc1ccc(-n2nc(C(=O)Nc3nc4ccc(OC)cc4s3)c3ccccc3c2=O)cc1	38	-	-	-	-	-
O=S1(=O)CC/C(=N/Nc2ccc(C(F)(F)F)cn2)c2cc(F)ccc21	-	-	87	-	-	-
COc1cc(OC)c(OC)cc1CN1CCC(O)CC1	-	.	-	-	-	-
O=C(Nc1ccc(S(=O)(=O)N2CCOCC2)cc1)c1ccc(=O)[nH]c1	-	.	-	-	-	-
CCOC(=O)c1c(C)[nH]c(C)c1C(=O)COC(=O)/C=C/c1ccc(Cl)cc1	-	74	-	-	-	-
COc1ccc(-c2noc(=O)n2CC(=O)N2CCC(Cc3ccccc3)CC2)cc1	-	-	-	-	-	-
COc1cc(-c2nc3ccc4ccccc4c3c3c2CCC3)cc(OC)c1OC	-	-	-	71	-	-
CCN(CC)CCCn1c(C)cc2c(c1=O)C(c1cccc(Cl)c1)C(C#N)=C(N)O2 (configuration not stated)	-	74	-	-	-	-
Cc1cc(Cl)ccc1OCC(=O)N1CCCN(C(=O)COc2ccc(Cl)cc2C)CC1	-	73.0	-	-	-	-
CCOC(=O)c1c(C)[nH]c(N=Nc2cccc(OC)c2)c1C	-	-	-	-	-	-
CCOc1cc(N2CCOCC2)c(OCC)cc1NC1=NCCCCC1	60	-	-	-	-	-
CCc1nc2n(n1)C(O)c1cc([N+](=O)[O-])ccc1S2 (configuration not stated)	-	.	-	-	-	-
C(=N\Nc1nc2ccccc2[nH]1)/c1ccccn1	-	66.9	-	-	-	-
O=S(=O)(c1ccccc1)N1CCCC1c1cccs1 (configuration not stated)	-	.	97.5	-	-	-
CC(C)c1ccccc1OCC(=O)NC1CCCc2ccccc21 (configuration not stated)	-	61	-	-	-	-
O=C(O)c1ccc(NC(=S)NC(=O)c2cccc(COc3ccccc3)c2)cc1	-	91.1	-	-	-	-
COC(=O)C1=NN(c2ccc(OC)cc2)C2C(=O)N(c3ccccc3OC)C(=O)C12 (configuration not stated)	-	.	39	-	-	-
CN(C)c1ccc(-c2cc([C@H]3[C@@H]4C=CCC[C@@]4(C)C(=O)N3Cc3ccccc3)ccc2F)cc1	-	.	-	-	-	.
COc1ccc(Cc2nc3ccc(S(=O)(=O)N4CCOCC4)cc3[nH]2)cc1	-	79	-	-	-	-
Cc1cccc(Nc2nc(N)c([N+](=O)[O-])c(N3CCC(C)CC3)n2)c1	-	-	-	-	-	-
CCc1nc(NCc2ccco2)c2oc3ccccc3c2n1	-	-	-	81.2	-	-
SMILES	NCF1 inh	WT yeast gro inh	eIF4E 4G PPI	14-3-3 Bad PPI	EBV gp42 block	RBBP9 inhibitor
Clc1ccc(-c2nnnn2-c2ccc(Cl)c(Cl)c2)cc1Cl	-	79.4	-	-	-	-
Cc1ccc(CNC(=O)CN(C)S(=O)(=O)c2cccc3cccnc23)cc1	-	-	-	-	-	-
Cc1ccc(OCC(=O)N2CCCCC2)c(Br)c1	-	-	-	-	-	-
O=C(/C=C/c1cccs1)Nc1nc(-c2ccccc2)cs1	-	-	-	-	-	-
Cc1cc(C)c(-n2nnnc2SC(C)C)c(C)c1	-	-	-	-	-	-
Cc1nc(C(=O)N2CCc3c([nH]c4ccccc34)C2c2ccccn2)cs1 (configuration not stated)	-	-	-	-	-	-
Cc1[nH]n(C(C)(C)C)c(=O)c1Sc1ccc(Cl)cc1	-	61	-	-	-	-
CN=Cc1nc(-c2ccccc2)oc1O	-	-	-	-	-	-
CC(C)c1ncc(S(=O)(=O)c2ccc(C(F)(F)F)cn2)c(N)n1	-	.	-	-	-	-
COc1ccc(C2C(C(=O)Nc3ccc(F)cc3)=C(C)Nc3nc(CCCO)nn32)cc1 (configuration not stated)	-	-	-	-	-	-
NC(=S)N=Nc1c(O)n(Cc2ccccc2)c2ccccc12	-	-	-	-	-	-
Fc1ccc(CNC(=S)Nc2cccc(Cl)c2)cc1	-	60.3	-	-	-	-
CCOC(=O)c1c(-c2ccc(C)o2)csc1NC(=O)CN1CCCCC1	-	83.3	-	-	-	-
COc1ccc(OC)c(-c2cc(C3CCN(c4cc(Cl)nc(N)n4)CC3)[nH]n2)c1	-	66	-	-	-	-
COc1cccc(CN2CCNC(=O)C2CC(=O)NCCn2ccc3ccccc32)c1OC (configuration not stated)	-	-	-	-	-	-
CC(C)(C)C1CCC(=NNc2nc3ccccc3[nH]2)CC1 (configuration not stated)	-	-	-	-	-	-
CCOC(=O)c1c(N)sc2c(O)c(Br)ccc12	-	-	39.1[fluorescence artefact?]	-	-	-
CCN1C/C(=C/c2cccc([N+](=O)[O-])c2)C(=O)/C(=C/c2cccc([N+](=O)[O-])c2)C1	-	88.3	-	-	-	-
CN(C(=S)Nc1ccc(Oc2ccccc2)cc1)C1CCCCC1	-	68	-	-	-	-
COc1ccc(C2C(C(=O)c3cccs3)=C(O)C(=O)N2c2nncs2)cc1 (configuration not stated)	-	-	-	-	133	-
CC1=CCC(C(=O)O)(C(=O)N/N=C/c2cccs2)C(c2ccc(F)cc2)C1 (configuration not stated)	-	-	-	-	-	-
S=c1[nH]c(-c2ccccc2)cs1	-	-	-	-	-	-
CCc1nc(NC(=O)NS(=O)(=O)c2ccccc2C(=O)OC)nc(OC)n1	-	-	-	-	-	-
Cc1ccccc1-n1nnnc1SCC(=O)NCC1CCCO1 (configuration not stated)	-	-	-	-	-	-
CC(C)(C)c1ccc(OCC(=O)N2CCCCCC2)c(Br)c1	-	67.6	-	-	-	-
c1ccc2c(-c3c[nH]c4ccccc34)c3ccccc3nc2c1	-	79	-	-	-	-
COc1ccc(S(=O)(=O)Nc2ccc(O)c(Sc3ncn[nH]3)c2)cc1	-	-	-	-	-	-
CCOC(=O)c1c(C)[nH]c(C2=NNC(=Nc3ccc(OCC)cc3)SC2)c1C	-	-	-	-	-	-
Cc1ccsc1/C=N/NC(=O)c1ccc(-n2cccc2)cc1	-	-	-	-	-	-
Cc1cccc(-n2c(-c3csc4ccccc34)n[nH]c2=S)c1	-	64	-	-	-	-
